{"source": "ChEMBL document CHEMBL4477181", "about": "“Bioactive Octahydroxylated C21 Steroids from the Root Bark of Lycium chinense” (2016)", "key": {"[1]": {"system": "CHO", "test": "Induction of autophagy in CHO cells expressing GFP-LC3 assessed as GFP-LC3-2 accumulation at 25 uM measured after 8 hrs in presence of bafilomycin A1 by flow cytometry", "format": "functional, cell-based", "details": "Cricetulus griseus", "summary_of_the_method": "(§1)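 CHO cells stably expressing GFP-LC3 (selected in 1 mg/mL G418, maintained in DMEM/10% FBS with 800 μg/mL G418) were grown overnight. They were then treated in triplicate at 10, 25 or 50 μM for 8 h, with 20 μM curcumin as the positive control, alone or with 0.1 μM bafilomycin A1. Cells were trypsinised, washed, saponin-permeabilised, and fluorescence at 488 nm read by flow cytometry (>15,000 events).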"}, "[2]": {"system": "CHO", "test": "Induction of autophagy in CHO cells expressing GFP-LC3 assessed as GFP-LC3-2 accumulation at 25 uM measured after 8 hrs by flow cytometry", "format": "functional, Cricetulus griseus", "summary_of_the_method": "as §1"}, "[3]": {"system": "MIN6", "test": "Protective activity against palmitic acid-induced injury in mouse MIN6 cells assessed as increase in cell proliferation at 5 uM measured after 24 hrs by CCK8 assay", "format": "functional", "summary_of_the_method": "(§2)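 Mouse MIN6 β-cells were kept in DMEM (25 mM glucose, 50 μM β-mercaptoethanol, 10% FBS) and grown 24 h on poly-L-lysine to 80–90% confluency. They were then exposed 24 h in serum-free DMEM to 0.4 mM palmitic acid (final) plus compound in 0.1% DMSO (final); liraglutide was the reference. Read-out was CCK-8 absorbance at 450 nm, blank-corrected. Proliferation (%) = (OD sample − OD model)/OD model × 100.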"}, "[4]": {"system": "MIN6", "test": "Protective activity against palmitic acid-induced injury in mouse MIN6 cells assessed as increase in cell proliferation at 5 and 10 uM measured after 24 hrs by CCK8 assay relative to DMSO control", "format": "functional", "summary_of_the_method": "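MIN6 mouse β cells grown in DMEM (25 mM glucose, 10% FBS, β-mercaptoethanol) on poly-L-lysine plates to 80−90% confluency, then exposed 24 h in serum-free DMEM to 0.4 mM palmitic acid (final) plus compound in 0.1% DMSO (final). CCK-8 absorbance read at 450 nm, with compound-only blanks. Proliferation change = (OD sample − OD model)/OD model × 100.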"}, "[5]": {"system": "MIN6", "test": "Protective activity against palmitic acid-induced injury in mouse MIN6 cells assessed as increase in cell proliferation at 1 uM measured after 24 hrs by CCK8 assay", "format": "functional", "summary_of_the_method": "as §2"}, "[6]": {"system": "MIN6", "test": "Protective activity against palmitic acid-induced injury in mouse MIN6 cells assessed as increase in cell proliferation at 10 uM measured after 24 hrs by CCK8 assay", "format": "functional", "summary_of_the_method": "as §2"}, "[7]": {"system": "MIN6", "test": "Protective activity against palmitic acid-induced injury in mouse MIN6 cells assessed as increase in cell proliferation measured after 24 hrs by CCK8 assay", "format": "functional, cell-based", "summary_of_the_method": "as §2"}, "[8]": {"system": "CHO", "test": "Induction of autophagy in CHO cells expressing GFP-LC3 assessed as GFP-LC3-2 accumulation at 20 uM measured after 8 hrs by flow cytometry relative to control", "format": "functional, Cricetulus griseus", "summary_of_the_method": "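CHO cells stably expressing GFP-LC3 (clones selected in 1 mg/mL G418) were kept in DMEM with 10% FBS and 800 μg/mL G418, seeded in 24-well plates and grown overnight. They were treated in triplicate for 8 h, with untreated cells as blank and 20 μM curcumin as positive control. Cells were trypsinized, washed with PBS then 0.1% saponin/PBS, and fluorescence at 488 nm was read by flow cytometry (>15,000 events).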"}}, "note": "Active and inactive are the calls of the source. The rule behind the calls is not given here."}
{"molecule": "CO[C@H]1C[C@H](O[C@@H]2[C@@H](C)O[C@@H](O[C@H]3[C@@H](O)C[C@H](O[C@H]4CC[C@]5(C)[C@H]6C[C@@H](OC(=O)/C=C/C=C/c7ccccc7)[C@@]7(C)[C@](O)(CC[C@@]7(O)[C@H](C)O)[C@]6(O)C[C@@H](O)[C@@]5(O)C4)O[C@@H]3C)C[C@H]2OC)O[C@H](C)[C@H]1O[C@H]1C[C@@H](OC)[C@H](O)[C@@H](C)O1", "values": [{"measurement": "Activity", "setting": "[1]", "value": "Active"}, {"measurement": "fold change (FC)", "setting": "[2]", "value": 1.3}]}
{"molecule": "CO[C@H]1C[C@H](O[C@H]2[C@@H](O)C[C@H](O[C@H]3CC[C@]4(C)[C@H]5C[C@@H](OC(=O)/C=C/C=C/c6ccccc6)[C@@]6(C)[C@](O)(CC[C@@]6(O)[C@H](C)O)[C@]5(O)C[C@@H](O)[C@@]4(O)C3)O[C@@H]2C)O[C@H](C)[C@H]1O", "values": [{"measurement": "Activity", "setting": "[3]", "value": 81.7, "unit": "%"}, {"measurement": "fold change (FC)", "setting": "[4]", "value": 2}, {"measurement": "Activity", "setting": "[5]", "value": 0.2, "unit": "%"}, {"measurement": "Activity", "setting": "[6]", "value": 87.7, "unit": "%"}, {"measurement": "Activity", "setting": "[1]", "value": "Active"}, {"measurement": "Activity", "setting": "[7]", "value": "Dose-dependent effect"}, {"measurement": "fold change (FC)", "setting": "[2]", "value": 2.1}]}
{"molecule": "C[C@H](O)[C@]1(O)CC[C@@]2(O)[C@]1(C)[C@H](OC(=O)/C=C/C=C/c1ccccc1)C[C@@H]1[C@@]3(C)CC[C@H](O[C@H]4C[C@H](O)[C@H](O)[C@@H](C)O4)C[C@]3(O)[C@H](O)C[C@]12O", "values": [{"measurement": "Activity", "setting": "[3]", "value": 4, "unit": "%"}, {"measurement": "Activity", "setting": "[5]", "value": 1.5, "unit": "%"}, {"measurement": "Activity", "setting": "[6]", "value": 11.2, "unit": "%"}, {"measurement": "Activity", "setting": "[7]", "value": "Dose-dependent effect"}]}
{"molecule": "C[C@H](O)[C@]1(O)CC[C@@]2(O)[C@]1(C)[C@H](OC(=O)/C=C/C=C/c1ccccc1)C[C@@H]1[C@@]3(C)CC[C@H](O)C[C@]3(O)[C@H](O)C[C@]12O", "values": [{"measurement": "Activity", "setting": "[3]", "value": 4.2, "unit": "%"}, {"measurement": "Activity", "setting": "[5]", "value": -3.1, "unit": "%"}, {"measurement": "Activity", "setting": "[6]", "value": 8.8, "unit": "%"}, {"measurement": "Activity", "setting": "[7]", "value": "Dose-dependent effect"}]}
{"molecule": "CO[C@H]1C[C@H](O[C@H]2[C@@H](O)C[C@H](O[C@H]3CC[C@]4(C)[C@H]5C[C@@H](OC(=O)/C=C/C=C/c6ccccc6)[C@@]6(C)[C@](O)(CC[C@@]6(O)[C@H](C)O)[C@]5(O)C[C@H](O)[C@@]4(O)C3)O[C@@H]2C)O[C@H](C)[C@H]1O[C@H]1C[C@@H](OC)[C@H](O)[C@@H](C)O1", "values": [{"measurement": "Activity", "setting": "[1]", "value": "Active"}, {"measurement": "fold change (FC)", "setting": "[2]", "value": 3.1}]}
{"molecule": "COc1cc(/C=C/C(=O)CC(=O)/C=C/c2ccc(O)c(OC)c2)ccc1O", "note": "[CURCUMIN]", "values": [{"measurement": "fold change (FC)", "setting": "[8]", "value": 1.7}]}
{"molecule": "CO[C@H]1C[C@H](O[C@H]2[C@@H](O)C[C@H](O[C@H]3CC[C@]4(C)[C@H]5C[C@@H](OC(=O)/C=C/C=C/c6ccccc6)[C@@]6(C)[C@](O)(CC[C@@]6(O)[C@H](C)O)[C@]5(O)C[C@@H](O)[C@@]4(O)C3)O[C@@H]2C)O[C@H](C)[C@H]1O[C@H]1C[C@@H](OC)[C@H](O)[C@@H](C)O1", "values": [{"measurement": "Activity", "setting": "[1]", "value": "Active"}, {"measurement": "fold change (FC)", "setting": "[2]", "value": 2.5}]}
{"molecule": "CCCCCCCCCCCCCCCC(=O)N[C@@H](CCC(=O)NCCCC[C@H](NC(=O)[C@H](C)NC(=O)[C@H](C)NC(=O)[C@H](CCC(N)=O)NC(=O)CNC(=O)[C@H](CCC(=O)O)NC(=O)[C@H](CC(C)C)NC(=O)[C@H](Cc1ccc(O)cc1)NC(=O)[C@H](CO)NC(=O)[C@H](CO)NC(=O)[C@@H](NC(=O)[C@H](CC(=O)O)NC(=O)[C@H](CO)NC(=O)[C@@H](NC(=O)[C@H](Cc1ccccc1)NC(=O)[C@@H](NC(=O)CNC(=O)[C@H](CCC(=O)O)NC(=O)[C@H](C)NC(=O)[C@@H](N)Cc1cnc[nH]1)[C@@H](C)O)[C@@H](C)O)C(C)C)C(=O)N[C@@H](CCC(=O)O)C(=O)N[C@@H](Cc1ccccc1)C(=O)N[C@H](C(=O)N[C@@H](C)C(=O)N[C@@H](Cc1c[nH]c2ccccc12)C(=O)N[C@@H](CC(C)C)C(=O)N[C@H](C(=O)N[C@@H](CCCNC(=N)N)C(=O)NCC(=O)N[C@@H](CCCNC(=N)N)C(=O)NCC(=O)O)C(C)C)[C@@H](C)CC)C(=O)O", "note": "[LIRAGLUTIDE]", "values": [{"measurement": "Activity", "setting": "[5]", "value": 19.1, "unit": "%"}]}
